{"source": "paper PMC12780242", "about": "(Scientific Reports, 2025)", "key": {"AGC": {"test_system": "AGC", "conditions": "cited from earlier work"}, "gastric cancer cells": {"test_system": "gastric cancer cells", "conditions": "preclinical studies; cited from earlier work"}, "CDT1": {"test_system": "CDT1", "test": "CDT1 immunohistochemistry in endoscopic tumor biopsies", "assay_type": "in vivo, human", "outline": "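Endoscopic tumor biopsies from gastric cancer patients, taken at screening and on day 2 after a single lead-in dose of pevonedistat given alone on day 1. Formalin-fixed paraffin-embedded sections stained by immunohistochemistry with a monoclonal anti-CDT1 antibody. Read-out is CDT1-positive cells.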"}, "[1]": {"test_system": "patients with unresectable advanced or recurrent gastric cancer (AGC)", "test": "Dose-finding cohort", "assay_type": "in vivo, human", "conditions": "in combination with CapeOX", "outline": "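Open-label multicenter phase I with standard 3 + 3 escalation. Pevonedistat dose levels were 20, 15 and 10 mg/m2. There was a single-agent lead-in dose on day 1, then a 7-day interval. Each 3-week cycle gave oxaliplatin 130 mg/m2 on day 1, oral capecitabine 1000 mg/m2/day twice daily about 12 h apart for 14 days, and pevonedistat on days 1, 3 and 5. The DLT window ran from the first lead-in dose to day 35 or the start of cycle 2, whichever came first. The RD also weighed adverse events in later cycles.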"}, "[2]": {"conditions": "Phase II trials for other cancers; cited from earlier work"}, "[3]": {"conditions": "after failure of ≥ 2 chemotherapy regimens, pivotal Phase III trials"}, "[4]": {"conditions": "third-line or later treatment of AGC"}}, "note": "Read-outs that look alike come from different tables or passages of the source."}
{"compound": "Nivolumab", "values": [{"measurement": "Response rates", "setting": "AGC; [3]", "result": "≤ 10", "unit": "%"}, {"measurement": "Patients experiencing disease progression as their best response", "setting": "AGC; [4]", "result": "more than 50%"}, {"measurement": "Response rates", "setting": "AGC; [4]", "result": "around 10%"}]}
{"compound": "NS(=O)(=O)OC[C@@H]1C[C@@H](n2ccc3c(N[C@H]4CCc5ccccc54)ncnc32)C[C@@H]1O", "note": "[Pevonedistat]", "values": [{"measurement": "Growth of gastric cancer cells", "setting": "gastric cancer cells", "result": "significantly suppresses the growth"}, {"measurement": "Cullin–RING ligase substrates NRF2 and CDT1 in post-treatment tumor biopsies", "setting": "CDT1; in vivo", "result": "increase"}, {"measurement": "Pevonedistat-NEDD8 adduct in post-treatment tumor biopsies", "setting": "CDT1; in vivo", "result": "presence"}, {"measurement": "Patients with increased CDT1 expression", "setting": "CDT1; post-treatment tumor biopsy", "result": 75, "unit": "%"}, {"measurement": "Maximum tolerated dose of pevonedistat", "setting": "[1]", "result": 15, "unit": "mg/m^2"}, {"measurement": "Recommended dose (RD) of pevonedistat", "setting": "[1]; days 1, 3, 5 of a 3-week cycle", "result": 15, "unit": "mg/m^2"}, {"measurement": "RD of pevonedistat combined with chemotherapy", "setting": "[2]", "result": "20–25 mg/m^2"}]}
{"compound": "trifluridine/tipiracil", "values": [{"measurement": "Response rates", "setting": "AGC; [3]", "result": "≤ 10", "unit": "%"}, {"measurement": "Patients experiencing disease progression as their best response", "setting": "AGC; [4]", "result": "more than 50%"}, {"measurement": "Response rates", "setting": "AGC; [4]", "result": "around 10%"}]}
{"compound": "CCc1c2c(nc3ccc(OC(=O)N4CCC(N5CCCCC5)CC4)cc13)-c1cc3c(c(=O)n1C2)COC(=O)[C@]3(O)CC", "note": "[irinotecan]", "values": [{"measurement": "Patients experiencing disease progression as their best response", "setting": "AGC; [4]", "result": "more than 50%"}, {"measurement": "Response rates", "setting": "AGC; [4]", "result": "around 10%"}]}
